The source of these data is ChEMBL document CHEMBL1156525, “A small-molecule therapeutic lead for Huntington's disease: preclinical pharmacology and efficacy of C2-8 in the R6/2 transgenic mouse” (Proc Natl Acad Sci U S A, 2007).

pIC50: −log10 of the molar value. The source made the active and inactive calls.

For series [1], the species on record is Mus musculus. Kind of series: Reduction of decrease in motor dysfunction in R6/2 mouse assessed as increase in latency to fall at 11 weeks of age by rotarod test. The class given is functional. Set-up: scale not given: the % may be the effect or the level left. The method, boiled down:
(§1)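 R6/2 mice dosed orally at 0, 100 or 200 mg/kg/12 h from 24 days of age until death. Rotarod latency to fall tested at 5, 8 and 11 weeks of age. n = 15; geometric mean ± 95% CI; mixed-model analysis.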
A general note: The rotarod test checks motor coordination on a turning rod.

The species named for series [2] is Mus musculus. Kind of series: Reduction of decrease in motor dysfunction in R6/2 mouse assessed as improvement in wire-hang endurance after 9.5 weeks. The class given is organism-based. To be noted: in vivo, 1596 h. The method, boiled down:
(§2)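 Female R6/2 mice dosed by oral gavage at 0, 100 or 200 mg/kg/12 h from 24 days of age. Wire-hang endurance tested at 9.5 and 12.5 weeks: mouse placed on horizontal wire mesh, mesh gently inverted, and time hanging recorded. Three trials per day on three consecutive days, averaged. n = 15; geometric mean ± 95% CI; mixed-model analysis.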

In series [3] the test system is PC-12. Kind of series: Inhibition of polyQ aggregation in rat PC12 cells. The class given is functional, cell-based.
Series [4] relates to Mus musculus. Kind of series: Toxicity in R6/2 mouse assessed as body weight at 200 mg/kg/12 hrs for 4 weeks. The settings on record: in vivo. The format is organism-based. The method, boiled down: (§3)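 Chronic tolerability study in adult female R6/2 mice (back-crossed onto C57BL/6 × CBA F1), n = 10 per group. Oral gavage twice daily at 50, 100 or 200 mg/kg/12 h for 4 weeks, given as a suspension made fresh daily. Body weight was recorded weekly at the same time of day.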

The test system of series [5] is Mus musculus. Kind of series: Toxicity in R6/2 mouse assessed as effect on body weight at 100 mg/kg/12 hrs for 4 weeks. The format is organism-based. To be noted: in vivo. The method, boiled down:
as §3

In series [6] the target is T1, Adenosine receptor A3 (Homo sapiens, UniProt P0DMS8).
T1 sequence (P0DMS8 whole entry): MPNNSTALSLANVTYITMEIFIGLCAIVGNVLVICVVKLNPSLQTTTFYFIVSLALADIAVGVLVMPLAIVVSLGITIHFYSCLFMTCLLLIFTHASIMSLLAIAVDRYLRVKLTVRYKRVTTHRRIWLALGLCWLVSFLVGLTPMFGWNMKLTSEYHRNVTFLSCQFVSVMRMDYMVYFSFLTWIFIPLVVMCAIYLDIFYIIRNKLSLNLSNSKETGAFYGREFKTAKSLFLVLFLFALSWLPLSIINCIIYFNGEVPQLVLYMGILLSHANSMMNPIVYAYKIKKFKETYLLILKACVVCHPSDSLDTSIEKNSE
Kind of series: Inhibition of adenosine A3 receptor. The method, boiled down:
(§4)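 Screened against a panel of 60 receptors, ion channels and transporters expressed in mammalian brain. Receptor-binding profile reported as IC50.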

The test system of series [7] is Mus musculus. Kind of series: Toxicity in R6/2 mouse assessed as survival at 200 mg/kg/12 hrs for 4 weeks. The format is organism-based. To be noted: in vivo.
Series [8] has as its system Mus musculus. Kind of series: Toxicity in R6/2 mouse assessed as survival at 100 mg/kg/12 hrs for 4 weeks. The class given is organism-based. The settings on record: in vivo.
Series [9] concerns Mus musculus. Kind of series: Decrease in neuronal atrophy in R6/2 mouse assessed as striatal neuronal cell body volume at 200 mg/kg relative to control. The format is functional. Also on record: scale not given: the % may be the effect or the level left. The method, boiled down:
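Female R6/2 mice given oral gavage twice daily from 3 weeks of age until death or kill. Perfused at 90 days with 2% paraformaldehyde. Every eighth 50 μm thionin-stained section used; striatal neuronal cell body volume estimated stereologically by the nucleator method. n = 10; mean ± SEM; ANOVA versus placebo-treated R6/2 mice.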

The nature of series [10]: Half life in po dosed mouse brain. The class given is ADME, organism-based. The method, boiled down:
(§5)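 Wild-type mice given single oral doses of 5, 10, 25 or 50 mg/kg. Plasma and brain sampled at 1, 4 and 8 h after dosing, and also at 16 and 24 h. Drug measured by HPLC/MS. n = 5; SD. Half-lives derived from the concentration–time course.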

The species named for series [11] is Mus musculus. Kind of series: Reduction of decrease in motor dysfunction in R6/2 mouse assessed as increase in latency to fall at 8 weeks of age by rotarod test. The class given is functional. Set-up: scale not given: the % may be the effect or the level left. The method, boiled down: as §1
For series [12], the system named is Mus musculus. Kind of series: Reduction of decrease in motor dysfunction in R6/2 mouse assessed as improvement in wire-hang endurance at 100 mg/kg/12 hrs after 12.5 weeks. The format is functional, organism-based. The method, boiled down: as §2
A short description of series [13]: Drug level in mouse cerebral cortex at 50 mg/kg, po administered for 5 days after 5 hrs. The settings on record: read-out: Drug uptake. The class given is ADME, organism-based. Also on record: dose 50 mg/kg, route oral. The method, boiled down:
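Wild-type mice (n = 5) given 50 mg/kg by oral gavage as a suspension for 5 days. Killed 5 h after the last dose. Cortex (20–30 mg) sonicated in acetonitrile/0.4% acetic acid at −10°C, centrifuged, and the supernatant dried and reconstituted in mobile phase. Analysed by LC electrochemical array against a 0.8 μg/ml standard.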

Series [14] relates to Plasma. Kind of series: Drug concentration in mouse plasma at 25 mg/kg, po after 24 hrs. The class given is ADME, organism-based. Set-up: dose 25 mg/kg, route oral. The settings on record: in vivo. The method, boiled down:
as §5

The nature of series [15]: Plasma half life in po dosed mouse. The format is ADME, organism-based. The method, boiled down:
as §5

In series [16] the target is Sodium-dependent dopamine transporter (Homo sapiens, UniProt Q01959). Kind of series: Inhibition of DAT. The method, boiled down: as §4
Sodium-dependent dopamine transporter, sequence (Q01959 whole entry): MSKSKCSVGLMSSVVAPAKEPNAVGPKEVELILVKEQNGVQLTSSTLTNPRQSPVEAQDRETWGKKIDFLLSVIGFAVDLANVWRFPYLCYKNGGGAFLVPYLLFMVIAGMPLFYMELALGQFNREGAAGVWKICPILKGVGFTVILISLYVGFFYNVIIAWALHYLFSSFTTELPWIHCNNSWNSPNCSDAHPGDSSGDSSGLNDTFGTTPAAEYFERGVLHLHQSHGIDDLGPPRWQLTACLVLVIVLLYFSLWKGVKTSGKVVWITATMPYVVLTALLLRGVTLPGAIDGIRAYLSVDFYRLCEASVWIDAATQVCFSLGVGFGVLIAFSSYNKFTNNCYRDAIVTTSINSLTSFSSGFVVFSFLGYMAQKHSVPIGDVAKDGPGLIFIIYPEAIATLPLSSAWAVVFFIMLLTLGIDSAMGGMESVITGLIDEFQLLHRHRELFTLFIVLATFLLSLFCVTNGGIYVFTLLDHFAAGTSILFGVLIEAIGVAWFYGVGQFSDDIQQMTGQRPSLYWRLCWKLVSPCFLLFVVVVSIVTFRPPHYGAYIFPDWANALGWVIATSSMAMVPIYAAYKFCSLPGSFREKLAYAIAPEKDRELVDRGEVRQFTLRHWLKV
The subject of series [17] is Brain. Kind of series: Drug concentration in mouse brain at 10 mg/kg, po after 16 hrs. The format is ADME, organism-based. Also on record: dose 10 mg/kg, route oral. To be noted: in vivo. The method, boiled down:
as §5

The test system of series [18] is Mus musculus. Kind of series: Decrease in striatal nuclear aggregate volume in R6/2 mouse at 200 mg/kg by nucleator method. The class given is functional. Also on record: scale not given: the % may be the effect or the level left. The method, boiled down:
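R6/2 mice dosed orally twice daily from 3 weeks of age, perfusion-fixed at 90 days. Floating forebrain sections at the anterior commissure crossing were stained with EM48 (1:2,000) for 2 days, then biotinylated secondary antibody and ABC development. Intranuclear aggregate volume in the striatum measured by the nucleator method. Compared with vehicle-treated R6/2 mice.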

Series [19] is described as follows: Lipophilicity, log P of the compound. To be noted: octanol/water. The class given is physicochemical.
For series [20], the system named is Mus musculus. Kind of series: Toxicity in R6/2 mouse assessed as effect on body weight at 50 mg/kg/12 hrs for 4 weeks. The class given is organism-based. The settings on record: in vivo. The method, boiled down: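 Chronic tolerability study in adult R6/2 mice, n = 10 per group, dosed with 50, 100 or 200 mg/kg/12 h for 4 weeks by oral gavage. Body weight recorded weekly at the same time of day.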

Series [21] can be described thus: Inhibition of opioid receptor. The method, boiled down:
as §4

Take `O=C(Nc1ccc(Br)cc1)c1cccc(S(=O)(=O)Nc2ccc(Br)cc2)c1`: the Activity is on record as 43% in series [1]; “Active” in [2]; “Non-toxic” in series [4]; “Non-toxic” in series [5]; “Non-toxic” in series [7]; “Non-toxic” in [8]. Besides, the Activity in series [9] was 20%; in series [11], 37%; in series [18], 35%; in [20], “Non-toxic”. Further, the pIC50 (usually −log10 of the IC50, conventionally taken in molar units) in [3] is 7.30; in series [6] it was 5.24; in series [16], 5.77; in series [21], 5.55. The half-life (usually the time needed for the level to fall by half in the phase considered) in series [10] is 1.6 h; in series [15] it was 1.5 h. Besides, the result in series [12] was Active. Besides, the concentration at 5 h in [13] came to 25 µM. The compound also showed a Cp in series [14] of less than 3 pmol/g. In series [17], this compound came in with a Drug uptake of less than 15 pmol/g. Besides, the logP (as a rule, the decadic logarithm of the partition coefficient of the neutral form, usually between octanol and water) in [19] was 5.2.
